Type in all cases: cell membranes
Test [1] has as its target T1, Neuronal acetylcholine receptor; alpha4/beta2 (Rattus norvegicus, UniProt P09483+P12390). Description: Displacement of [3H]cytisine from alpha4beta2 nicotinic acetylcholine receptor in rat brain cortex membrane homogenates. For orientation: Displacement assays read how much labelled ligand stays bound in the presence of the test substance.
The target of test [2] is T1, Neuronal acetylcholine receptor; alpha4/beta2. Put plainly: Displacement of (+/-)-[3H]epibatidine from alpha4beta2 nicotinic acetylcholine receptor in rat brain cortex membrane homogenates. The procedure, abridged: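 Compounds (10 pM-10 mM) preincubated 30 min rt, then overnight at 4 °C with 0.005-0.1 nM final [³H]-epibatidine. Nonspecific: 100 nM epibatidine. Filtration, β counting. Ki by LIGAND fit of three independent experiments.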

The target in test [3] is Neuronal acetylcholine receptor subunit alpha-7 (Rattus norvegicus, UniProt Q05941). Description: Displacement of [125I]alpha-bungarotoxin from alpha7 nicotinic acetylcholine receptor in rat brain cortex membrane homogenates. Summed up:
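Cortex membrane homogenates from 21-day-old rats in buffer A (Tris-HCl pH 7 with salts, PMSF). Compounds (10 pM-10 mM) preincubated 30 min at rt, then overnight at rt with 1 nM final [¹²⁵I]-α-bungarotoxin. Nonspecific: 1 μM unlabeled α-bungarotoxin. Filtration, γ counting. Ki fitted by LIGAND from three independent competition experiments; no inhibition up to 200 μM taken as Ki >100 μM.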

Our source for the Ki values is ChEMBL document CHEMBL1137789, “Synthesis, binding, and modeling studies of new cytisine derivatives, as ligands for neuronal nicotinic acetylcholine receptor subtypes” (J Med Chem, 2009).

Molecules are shown by their SMILES.

T1 sequence (P09483 whole entry): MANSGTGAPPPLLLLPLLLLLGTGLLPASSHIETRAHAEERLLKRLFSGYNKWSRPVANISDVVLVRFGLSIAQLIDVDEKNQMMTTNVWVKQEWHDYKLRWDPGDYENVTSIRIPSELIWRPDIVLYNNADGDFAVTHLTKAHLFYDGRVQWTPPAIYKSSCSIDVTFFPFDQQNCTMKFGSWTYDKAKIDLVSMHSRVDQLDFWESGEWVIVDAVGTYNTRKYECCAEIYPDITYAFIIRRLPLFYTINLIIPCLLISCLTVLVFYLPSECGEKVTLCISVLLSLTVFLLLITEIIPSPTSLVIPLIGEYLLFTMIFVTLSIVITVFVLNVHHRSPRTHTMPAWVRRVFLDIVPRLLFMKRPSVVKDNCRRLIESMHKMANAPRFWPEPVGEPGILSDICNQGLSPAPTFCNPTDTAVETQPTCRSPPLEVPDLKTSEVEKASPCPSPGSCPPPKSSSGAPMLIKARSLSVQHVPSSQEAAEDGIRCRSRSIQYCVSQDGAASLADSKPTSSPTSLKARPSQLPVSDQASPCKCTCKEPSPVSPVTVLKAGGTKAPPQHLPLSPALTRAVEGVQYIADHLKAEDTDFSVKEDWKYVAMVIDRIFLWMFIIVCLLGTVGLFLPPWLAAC
T1 sequence (P12390 whole entry): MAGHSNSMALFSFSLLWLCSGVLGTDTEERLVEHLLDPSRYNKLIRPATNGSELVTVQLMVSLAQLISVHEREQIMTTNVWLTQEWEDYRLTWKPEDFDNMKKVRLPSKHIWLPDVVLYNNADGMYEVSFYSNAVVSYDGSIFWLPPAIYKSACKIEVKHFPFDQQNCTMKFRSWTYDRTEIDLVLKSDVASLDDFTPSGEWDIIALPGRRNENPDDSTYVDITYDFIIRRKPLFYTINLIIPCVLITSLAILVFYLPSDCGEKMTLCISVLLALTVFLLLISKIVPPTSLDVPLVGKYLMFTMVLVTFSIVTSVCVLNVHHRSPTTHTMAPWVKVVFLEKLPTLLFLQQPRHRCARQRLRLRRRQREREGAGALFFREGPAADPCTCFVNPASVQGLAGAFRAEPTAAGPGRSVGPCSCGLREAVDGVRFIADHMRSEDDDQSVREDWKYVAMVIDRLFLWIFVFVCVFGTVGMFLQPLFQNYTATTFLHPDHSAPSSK
Sequence of Neuronal acetylcholine receptor subunit alpha-7 (Q05941 whole entry): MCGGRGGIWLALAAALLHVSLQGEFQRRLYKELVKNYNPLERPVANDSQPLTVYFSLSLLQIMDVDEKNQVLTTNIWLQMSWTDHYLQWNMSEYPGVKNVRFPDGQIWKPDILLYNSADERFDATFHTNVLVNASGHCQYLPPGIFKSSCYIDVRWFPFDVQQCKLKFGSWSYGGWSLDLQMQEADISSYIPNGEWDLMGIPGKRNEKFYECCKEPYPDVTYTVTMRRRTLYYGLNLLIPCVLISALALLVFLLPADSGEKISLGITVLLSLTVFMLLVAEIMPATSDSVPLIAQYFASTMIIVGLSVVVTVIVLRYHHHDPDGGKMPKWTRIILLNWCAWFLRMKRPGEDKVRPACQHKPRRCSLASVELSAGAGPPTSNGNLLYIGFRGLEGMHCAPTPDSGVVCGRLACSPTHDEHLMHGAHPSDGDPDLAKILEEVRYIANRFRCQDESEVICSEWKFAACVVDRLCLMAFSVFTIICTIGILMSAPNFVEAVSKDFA

With `CC(=O)CCN1C[C@@H]2C[C@H](C1)c1cccc(=O)n1C2`, the values for the Ki in test [1], in test [2] and in test [3] were 0.0032 µM, 0.0087 µM and 1.24 µM, respectively.
For `Cc1ccc(CCCN2C[C@@H]3C[C@H](C2)c2cccc(=O)n2C3)cc1`, the Ki (commonly the dissociation constant of the complex between target and ligand, obtained from inhibition or displacement) in test [2] was 7.2 µM; in test [3] it was more than 50 µM.
For the compound `O=C(CCCN1C[C@@H]2C[C@H](C1)c1cccc(=O)n1C2)c1ccc(F)cc1`, the Ki is 0.67 µM in test [1], 0.965 µM in test [2] and more than 50 µM in test [3].
As to `NC(=O)CCN1C[C@@H]2C[C@H](C1)c1cccc(=O)n1C2`, the values for the Ki in test [2] and in test [3] were 0.035 µM and 3.6 µM, respectively.
The corresponding values for `CC(=O)CCCN1C[C@@H]2C[C@H](C1)c1cccc(=O)n1C2` are 0.757 µM and more than 50 µM.
The matching figures for `O=c1cccc2n1C[C@H]1C[C@@H]2CN(Cc2cccnc2)C1`: 6.6 µM and more than 100 µM.
For `O=c1cccc2n1C[C@H]1C[C@@H]2CN(CCc2ccccc2)C1`, the Ki in test [1] is 0.078 µM; in test [2], 0.028 µM; in test [3], 25 µM.
For `O=c1cccc2n1C[C@H]1C[C@@H]2CN(CCc2ccccn2)C1`, the Ki in test [2] was 0.941 µM; in test [3], more than 100 µM.
In the case of `O=c1cccc2n1C[C@H]1C[C@@H]2CN(CCCCc2ccc(F)cc2)C1`, the Ki is 13 µM in test [2] and more than 50 µM in test [3].
With `O=c1cccc2n1C[C@H]1C[C@@H]2CN(CCCc2cccnc2)C1`, the Ki in test [2] was 0.744 µM; in test [3], more than 100 µM.
Turning to `O=c1cccc2n1C[C@H]1C[C@@H]2CN(CCCCc2ccccc2)C1`, the figures for the Ki in test [1] and in test [2] were 2.22 µM and 3.9 µM, respectively.
Regarding `O=c1cccc2n1C[C@H]1C[C@@H]2CN(CCCc2ccccc2)C1`, the Ki worked out at 0.042 µM in test [1], 0.063 µM in test [2] and 13 µM in test [3].
Take `O=C(CN1C[C@@H]2C[C@H](C1)c1cccc(=O)n1C2)c1ccccc1`: the Ki was determined as 0.017 µM in test [2] and 2.25 µM in test [3].
Consider `O=C(CCN1C[C@@H]2C[C@H](C1)c1cccc(=O)n1C2)c1ccccc1`, for which the Ki in test [1] was 0.0072 µM; in test [2], 0.0026 µM; in test [3], 0.55 µM.
As for `O=C(CCN1C[C@@H]2C[C@H](C1)c1cccc(=O)n1C2)c1ccc(F)cc1`, the Ki in test [1] came out at 0.013 µM; in test [2], 0.0053 µM; in test [3], 0.433 µM.
As to `Cc1ccc(CCN2C[C@@H]3C[C@H](C2)c2cccc(=O)n2C3)cc1`, the Ki was 0.727 µM in test [2] and more than 50 µM in test [3].
In the case of `O=c1cccc2n1C[C@H]1C[C@@H]2CN(Cc2ccccc2)C1`, the Ki in test [1] is 1 µM; in test [2], 0.85 µM; in test [3], more than 50 µM.
`NC(=O)CN1C[C@@H]2C[C@H](C1)c1cccc(=O)n1C2`: the Ki in test [2] was 7.3 µM; in test [3] it was more than 50 µM.
For the compound `CCCCCN1C[C@@H]2C[C@H](C1)c1cccc(=O)n1C2`, the results for the Ki in test [1], in test [2] and in test [3] were 0.0435 µM, 0.332 µM and 39.7 µM, respectively.
As to `O=C(CCCN1C[C@@H]2C[C@H](C1)c1cccc(=O)n1C2)c1ccccc1`, the Ki in test [2] was 0.816 µM; in test [3], more than 50 µM.
The matching figures for `O=c1cccc2n1C[C@H]1C[C@@H]2CN(Cc2ccncc2)C1`: 0.675 µM and more than 100 µM.
As to `O=c1cccc2n1C[C@H]1C[C@@H]2CN(Cc2ccc(F)cc2)C1`, the Ki in test [1] worked out at 0.183 µM; in test [2] it was 0.33 µM; in test [3], 78.7 µM.
With `O=c1cccc2n1C[C@H]1C[C@@H]2CN(CCc2ccc(F)cc2)C1`, the Ki is 1.3 µM in test [2] and more than 50 µM in test [3].
The matching figures for `O=c1cccc2n1C[C@H]1C[C@@H]2CN(CCc2ccncc2)C1`: 0.0072 µM and 4.2 µM.
For the compound `O=c1cccc2n1C[C@H]1C[C@@H]2CN(CCCc2ccc(F)cc2)C1`, the results for the Ki in test [1], in test [2] and in test [3] were 0.611 µM, 5 µM and more than 50 µM, respectively.
`O=C(CN1C[C@@H]2C[C@H](C1)c1cccc(=O)n1C2)c1ccc(F)cc1`: the inhibitory constant (Ki) in test [1] was 0.172 µM; in test [2], 0.409 µM.
Turning to `O=c1cccc2n1C[C@@H]1CNC[C@H]2C1` [CYTISINICLINE], the Ki in test [1] is 0.00034 µM; in test [2], 0.00048 µM; in test [3], 0.331 µM.
